In ChEMBL document CHEMBL2321726, “Identification of selective inhibitors for human neuraminidase isoenzymes using C4,C7-modified 2-deoxy-2,3-didehydro-N-acetylneuraminic acid (DANA) analogues” (J Med Chem, 2013):

How the values were obtained:
[1] = biological target: Neuraminidase (Vibrio cholerae, UniProt Q5IB64); assay: Inhibition of Vibrio cholerae neuraminidase
[2] = biological target: Sialidase-1 (Homo sapiens, UniProt Q99519); assay: Inhibition of human neuraminidase 1 using 4MU-NANA as substrate after 30 mins by fluorescence assay
Outline: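 NEU1 purified per earlier protocol as complex with β-galactosidase and cathepsin A. 0.1 M sodium acetate, pH 4.5. Inhibitor in 3-fold serial dilutions from 1 mM final, preincubated with enzyme 15 min at 37 °C. 4MU-NANA (50 μM final) added, 30 min at 37 °C. Four replicates; IC50 by nonlinear regression.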

[3] = biological target: T1, Sialidase-4 (Homo sapiens, UniProt Q8WWR8); assay: Inhibition of human neuraminidase 4 using 4MU-NANA as substrate after 30 mins by fluorescence assay
T1 sequence (Q8WWR8 whole entry): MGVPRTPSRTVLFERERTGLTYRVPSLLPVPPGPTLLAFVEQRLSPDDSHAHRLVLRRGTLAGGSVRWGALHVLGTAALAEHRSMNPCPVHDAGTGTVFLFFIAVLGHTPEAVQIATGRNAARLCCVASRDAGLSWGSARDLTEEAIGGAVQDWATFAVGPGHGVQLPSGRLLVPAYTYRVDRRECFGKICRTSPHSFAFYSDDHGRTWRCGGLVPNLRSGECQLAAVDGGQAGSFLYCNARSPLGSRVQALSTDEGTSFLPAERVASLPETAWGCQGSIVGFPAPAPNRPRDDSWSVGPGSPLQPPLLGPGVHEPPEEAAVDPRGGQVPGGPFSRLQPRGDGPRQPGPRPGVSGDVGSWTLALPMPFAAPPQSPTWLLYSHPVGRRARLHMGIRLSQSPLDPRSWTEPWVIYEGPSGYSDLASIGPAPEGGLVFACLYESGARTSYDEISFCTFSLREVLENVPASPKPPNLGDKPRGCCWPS
Outline: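 GST-fusion enzyme, assayed in 0.1 M sodium acetate pH 4.5. Inhibitor diluted 3-fold serially from 1 mM final, incubated 15 min at 37 °C with enzyme, then 4MU-NANA (50 μM final) 30 min at 37 °C. Four replicates; IC50 from nonlinear regression.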

[4] = biological target: T2, Sialidase-3 (Homo sapiens, UniProt Q9UQ49); assay: Inhibition of human neuraminidase 3 expressed in Escherichia coli using 4MU-NANA as substrate after 30 mins by fluorescence assay
T2 sequence (Q9UQ49 whole entry): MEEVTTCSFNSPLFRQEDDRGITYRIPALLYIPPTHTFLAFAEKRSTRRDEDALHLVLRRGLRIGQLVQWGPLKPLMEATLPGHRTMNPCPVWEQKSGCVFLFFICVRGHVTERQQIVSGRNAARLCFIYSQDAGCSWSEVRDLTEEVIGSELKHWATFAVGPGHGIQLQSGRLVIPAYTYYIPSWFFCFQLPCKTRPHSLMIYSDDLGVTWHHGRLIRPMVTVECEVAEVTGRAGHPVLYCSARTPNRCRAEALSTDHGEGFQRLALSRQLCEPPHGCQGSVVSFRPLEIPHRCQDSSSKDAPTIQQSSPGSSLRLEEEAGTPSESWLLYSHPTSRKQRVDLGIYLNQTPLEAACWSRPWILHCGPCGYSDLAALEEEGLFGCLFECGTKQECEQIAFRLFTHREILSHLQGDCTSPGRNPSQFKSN
Outline: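 Enzyme made in E. coli as N-terminal MBP fusion. 0.1 M sodium acetate pH 4.5. 3-fold serial inhibitor dilutions from 1 mM final, 15 min preincubation with enzyme at 37 °C, then 4MU-NANA 50 μM final for 30 min at 37 °C. Glycinate pH 10.7 stop, fluorescence 365/445 nm. Quadruplicate points; IC50 by nonlinear regression.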

[5] = biological target: T2, Sialidase-3; assay: Inhibition of human neuraminidase 3 expressed in Escherichia coli using 4MU-NANA as substrate measured for every 30 seconds for 60 mins by fluorescence assay
Outline: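 Product formation at 37 °C read every 30 s for 60 min (ex 365/em 445 nm). Initial linear rates; Lineweaver–Burk slopes plotted against inhibitor concentration and fitted for Ki.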

Structure (SMILES): CC(=O)N[C@H]1[C@H](CNc2ccccc2)OC(C(=O)O)=C[C@@H]1N
- IC50 [1]: > 1000 µM
- IC50 [2]: > 1000 µM
- IC50 [3]: > 1000 µM
- IC50 [4]: 540 µM

Structure (SMILES): CC(=O)N[C@H]1[C@H](CNc2ccccc2)OC(C(=O)O)=C[C@@H]1O
- IC50 [1]: > 1000 µM
- IC50 [2]: > 1000 µM
- IC50 [3]: > 1000 µM
- IC50 [4]: 370 µM

Structure (SMILES): CC(=O)N[C@H]1[C@H](CNCc2ccccc2)OC(C(=O)O)=C[C@@H]1O
- IC50 [1]: 470 µM
- IC50 [2]: > 1000 µM
- IC50 [3]: > 1000 µM
- IC50 [4]: > 1000 µM

Structure (SMILES): CC(=O)N[C@H]1[C@H](CNNCc2ccc(-c3ccccc3)cc2)OC(C(=O)O)=C[C@@H]1O
- IC50 [1]: > 1000 µM
- IC50 [2]: > 1000 µM
- IC50 [3]: 200 µM
- IC50 [4]: 70 µM

Structure (SMILES): CC(=O)N[C@H]1[C@H]([C@H](O)[C@H](O)CO)OC(C(=O)O)=C[C@@H]1N=[N+]=[N-]
- IC50 [1]: 540 µM
- IC50 [2]: 360 µM
- IC50 [3]: 1000 µM
- IC50 [4]: 54 µM

Structure (SMILES): CC(=O)N[C@@H]1[C@@H](N=[N+]=[N-])C=C(C(=O)O)O[C@H]1CNc1ccccc1
- IC50 [1]: > 1000 µM
- IC50 [2]: > 1000 µM
- IC50 [3]: 300 µM
- IC50 [4]: 440 µM

Structure (SMILES): CC(=O)N[C@@H]1[C@@H](N=[N+]=[N-])C=C(C(=O)O)O[C@H]1CNc1ccc(-c2ccccc2)cc1
- IC50 [1]: > 1000 µM
- IC50 [2]: > 1000 µM
- IC50 [3]: 210 µM
- IC50 [4]: 50 µM

Structure (SMILES): CC(=O)N[C@@H]1[C@@H](N=[N+]=[N-])C=C(C(=O)O)O[C@H]1CNOCc1ccccc1
- Ki [5]: 8 µM
- IC50 [1]: 550 µM
- IC50 [2]: > 1000 µM
- IC50 [3]: > 1000 µM
- IC50 [4]: 24 µM

Structure (SMILES): CC(=O)N[C@@H]1[C@@H](N=[N+]=[N-])C=C(C(=O)O)O[C@H]1CN(Cc1ccccc1)OCc1ccccc1
- IC50 [1]: > 1000 µM
- IC50 [2]: > 1000 µM
- IC50 [3]: 350 µM
- IC50 [4]: 24 µM

Structure (SMILES): CC(=O)N[C@@H]1[C@@H](N=[N+]=[N-])C=C(C(=O)O)O[C@H]1CNNc1ccccc1
- Ki [5]: 11 µM
- IC50 [1]: > 1000 µM
- IC50 [2]: > 1000 µM
- IC50 [3]: > 1000 µM
- IC50 [4]: 20 µM

Structure (SMILES): CC(=O)N[C@H]1[C@H]([C@H](O)[C@H](O)CO)OC(C(=O)O)=C[C@@H]1N
- IC50 [1]: > 1000 µM
- IC50 [2]: > 1000 µM
- IC50 [3]: 720 µM
- IC50 [4]: 180 µM

Structure (SMILES): CC(=O)N[C@H]1[C@H]([C@H](O)[C@H](O)CO)OC(C(=O)O)=C[C@@H]1O [NEU5AC2EN]
- Ki [5]: 2.2 µM
- IC50 [1]: 170 µM
- IC50 [4]: 6.3 µM
